# From ChEMBL document CHEMBL4229344 (Eur J Med Chem, 2018)
# Experiments:
# [1] = biological target: Interleukin-1 receptor-associated kinase 1 (Homo sapiens) (UniProt P51617); experiment: Binding affinity to wild-type human partial length IRAK1 (R194 to S712 residues) expressed in mammalian expression system assessed as residual binding level at 1 uM by Kinomescan method relative to control
# [2] = biological target: Receptor-type tyrosine-protein kinase FLT3 (Homo sapiens) (UniProt P36888); experiment: Binding affinity to wild-type human partial length autoinhibited FLT3 (H564 to Y969 residues) expressed in mammalian expression system assessed as residual binding level at 1 uM by Kinomescan method relative to control
# [3] = biological target: Dual specificity tyrosine-phosphorylation-regulated kinase 1A (Homo sapiens) (UniProt Q13627); experiment: Binding affinity to wild-type human partial length DYRK1A (H129 to S509 residues) expressed in mammalian expression system assessed as residual binding level at 1 uM by Kinomescan method relative to control
# [4] = biological target: Tyrosine-protein kinase Fer (Homo sapiens) (UniProt P16591); experiment: Binding affinity to wild-type human partial length FER (S542 to T822 residues) expressed in bacterial expression system assessed as residual binding level at 1 uM by Kinomescan method relative to control
# [5] = biological target: Tyrosine-protein kinase Mer (Homo sapiens) (UniProt Q12866); experiment: Binding affinity to wild-type human partial length MERTK (R557 to L884 residues) expressed in bacterial expression system assessed as residual binding level at 1 uM by Kinomescan method relative to control
# [6] = biological target: Angiopoietin-1 receptor (Homo sapiens) (UniProt Q02763); experiment: Binding affinity to wild-type human partial length TIE2 (N804 to T1112 residues) expressed in bacterial expression system assessed as residual binding level at 1 uM by Kinomescan method relative to control
# [7] = biological target: Cyclin-dependent kinase-like 2 (Homo sapiens) (UniProt Q92772); experiment: Binding affinity to wild-type human partial length CDKL2 (M1 to D327 residues) expressed in bacterial expression system assessed as residual binding level at 1 uM by Kinomescan method relative to control
# Chain of Cyclin-dependent kinase-like 2 (Homo sapiens) (Q92772 whole entry, the tested form may be a part): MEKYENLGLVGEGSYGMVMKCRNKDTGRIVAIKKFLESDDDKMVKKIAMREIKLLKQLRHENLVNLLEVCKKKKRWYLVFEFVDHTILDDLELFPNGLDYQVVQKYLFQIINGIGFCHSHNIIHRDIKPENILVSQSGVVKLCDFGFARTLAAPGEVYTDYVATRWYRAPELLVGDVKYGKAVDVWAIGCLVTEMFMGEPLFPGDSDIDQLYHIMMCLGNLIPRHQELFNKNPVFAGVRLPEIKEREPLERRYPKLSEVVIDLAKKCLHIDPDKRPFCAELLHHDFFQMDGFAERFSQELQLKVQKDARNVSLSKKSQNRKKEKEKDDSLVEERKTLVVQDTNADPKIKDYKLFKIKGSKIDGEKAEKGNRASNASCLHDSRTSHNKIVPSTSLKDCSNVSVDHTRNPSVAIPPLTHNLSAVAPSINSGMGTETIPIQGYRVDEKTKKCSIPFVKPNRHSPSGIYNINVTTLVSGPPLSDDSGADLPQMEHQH
# [8] = biological target: Serine/threonine-protein kinase DCLK2 (Homo sapiens) (UniProt Q8N568); experiment: Binding affinity to wild-type human partial length DCAMKL2 (K273 to V664 residues) expressed in bacterial expression system assessed as residual binding level at 1 uM by Kinomescan method relative to control
# [9] = biological target: Serine/threonine-protein kinase 32B (Homo sapiens) (UniProt Q9NY57); experiment: Binding affinity to wild-type human full length YANK2 (M1 to S414 residues) expressed in bacterial expression system assessed as residual binding level at 1 uM by Kinomescan method relative to control
# Outline: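 KINOMEscan competition binding against 468 purified kinases/mutants, test compound at 1 µM; residual binding relative to control.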
# [10] = biological target: Mitogen-activated protein kinase kinase kinase 7 (Homo sapiens) (UniProt O43318); experiment: Binding affinity to wild-type human partial length TAK1 (M1 to Q303 residues) expressed in mammalian expression system assessed as residual binding level at 1 uM by Kinomescan method relative to control
# Chain of Mitogen-activated protein kinase kinase kinase 7 (Homo sapiens) (O43318 whole entry, the tested form may be a part): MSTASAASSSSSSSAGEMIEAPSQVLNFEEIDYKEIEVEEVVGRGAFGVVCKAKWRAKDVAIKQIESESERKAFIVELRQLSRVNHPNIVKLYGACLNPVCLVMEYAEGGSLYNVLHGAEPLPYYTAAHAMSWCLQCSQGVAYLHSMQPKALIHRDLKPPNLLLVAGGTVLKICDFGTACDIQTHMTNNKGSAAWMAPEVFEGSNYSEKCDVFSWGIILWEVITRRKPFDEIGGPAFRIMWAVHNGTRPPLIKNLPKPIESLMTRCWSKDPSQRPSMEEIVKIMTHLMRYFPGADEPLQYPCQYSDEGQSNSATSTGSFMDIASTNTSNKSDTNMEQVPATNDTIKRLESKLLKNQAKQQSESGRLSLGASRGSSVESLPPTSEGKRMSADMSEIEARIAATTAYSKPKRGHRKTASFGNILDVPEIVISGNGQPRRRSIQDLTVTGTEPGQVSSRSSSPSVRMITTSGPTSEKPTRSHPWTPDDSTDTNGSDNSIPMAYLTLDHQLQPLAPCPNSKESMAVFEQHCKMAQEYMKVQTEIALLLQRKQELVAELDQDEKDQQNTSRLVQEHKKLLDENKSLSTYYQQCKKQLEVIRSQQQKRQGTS
# Outline: (§1)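 KINOMEscan competition binding against a panel of 468 purified kinases/mutants, compound tested at 1 μM; readout is relative binding activity versus control.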
# [11] = biological target: Tyrosine-protein kinase ITK/TSK (Homo sapiens) (UniProt Q08881); experiment: Binding affinity to wild-type human partial length ITK (R335 to L620 residues) expressed in bacterial expression system assessed as residual binding level at 1 uM by Kinomescan method relative to control
# Chain of Tyrosine-protein kinase ITK/TSK (Homo sapiens) (Q08881 whole entry, the tested form may be a part): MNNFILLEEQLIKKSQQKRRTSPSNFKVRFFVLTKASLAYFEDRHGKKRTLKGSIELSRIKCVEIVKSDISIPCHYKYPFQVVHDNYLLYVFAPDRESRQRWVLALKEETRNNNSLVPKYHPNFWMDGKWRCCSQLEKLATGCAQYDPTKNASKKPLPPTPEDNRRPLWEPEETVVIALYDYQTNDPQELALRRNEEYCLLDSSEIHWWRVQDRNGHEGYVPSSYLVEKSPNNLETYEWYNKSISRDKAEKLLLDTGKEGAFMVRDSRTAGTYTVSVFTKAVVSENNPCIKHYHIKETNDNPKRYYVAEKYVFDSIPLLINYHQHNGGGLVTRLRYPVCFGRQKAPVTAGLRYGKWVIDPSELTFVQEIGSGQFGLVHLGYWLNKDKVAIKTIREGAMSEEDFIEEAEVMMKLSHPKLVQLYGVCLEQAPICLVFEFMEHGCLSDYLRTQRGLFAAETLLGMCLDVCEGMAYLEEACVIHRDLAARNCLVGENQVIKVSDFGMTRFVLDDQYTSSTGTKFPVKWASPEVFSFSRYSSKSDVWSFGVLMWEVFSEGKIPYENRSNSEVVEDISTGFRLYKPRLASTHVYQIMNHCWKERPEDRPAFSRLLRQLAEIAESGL
# [12] = biological target: Tyrosine-protein kinase JAK1 (Homo sapiens) (UniProt P23458); experiment: Binding affinity to wild-type human partial length JAK1 JH2 pseudokinase domain (R537 to D855 residues) expressed in mammalian expression system assessed as residual binding level at 1 uM by Kinomescan method relative to control
# [13] = biological target: Serine/threonine-protein kinase PknB (Mycobacterium tuberculosis) (UniProt P9WI81); experiment: Binding affinity to wild-type Mycobacterium tuberculosis H37Rv ATCC 25618 partial length PKNB (M1 to G279 residues) expressed in mammalian expression system assessed as residual binding level at 1 uM by Kinomescan method relative to control
# Chain of Serine/threonine-protein kinase PknB (Mycobacterium tuberculosis) (P9WI81 whole entry, the tested form may be a part): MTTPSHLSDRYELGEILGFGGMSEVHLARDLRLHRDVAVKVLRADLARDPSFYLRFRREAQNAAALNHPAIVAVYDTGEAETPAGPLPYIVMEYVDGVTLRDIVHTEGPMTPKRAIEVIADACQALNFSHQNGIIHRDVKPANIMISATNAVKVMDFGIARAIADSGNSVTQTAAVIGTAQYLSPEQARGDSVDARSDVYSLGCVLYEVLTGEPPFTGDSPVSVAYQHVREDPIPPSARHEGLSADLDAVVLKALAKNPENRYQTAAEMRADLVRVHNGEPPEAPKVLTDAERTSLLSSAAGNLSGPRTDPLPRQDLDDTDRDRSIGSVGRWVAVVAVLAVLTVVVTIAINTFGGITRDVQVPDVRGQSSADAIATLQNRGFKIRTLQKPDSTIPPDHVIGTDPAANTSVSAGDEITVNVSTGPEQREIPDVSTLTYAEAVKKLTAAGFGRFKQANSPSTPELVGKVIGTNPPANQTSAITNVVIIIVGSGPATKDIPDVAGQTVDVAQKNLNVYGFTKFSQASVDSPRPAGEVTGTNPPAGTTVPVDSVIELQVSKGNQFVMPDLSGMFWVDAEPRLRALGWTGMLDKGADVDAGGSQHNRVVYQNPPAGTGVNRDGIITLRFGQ
# Outline: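 Single-concentration (1 μM) competition-binding screen run by KINOMEscan against a panel of 468 purified kinases and mutants. The read-out is the relative binding activity of the test compound to each kinase.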
# [14] = biological target: Tyrosine-protein kinase FRK (Homo sapiens) (UniProt P42685); experiment: Binding affinity to wild-type human partial length FRK (A215 to F503 residues) expressed in bacterial expression system assessed as residual binding level at 1 uM by Kinomescan method relative to control
# Outline: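 Kinome-wide competition binding screen against a panel of 468 purified kinases/mutants, with the test compound at a single concentration of 1 μM. Read-out is the relative binding activity of each kinase in the presence of compound.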
# EOL1 = experiment: Antitumor activity against human EOL-1 cells xenografted in nu/nu mouse assessed as tumor growth inhibition at 100 mg/kg/day, ip; type: functional; conditions: read-out: TGI
# Outline: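 Female nu/nu mice (6 weeks) given subcutaneous right-flank injection of 5 million EOL-1 cells in PBS/Matrigel 1:1. At 200–400 mm3 tumors, randomized to groups of 6 and dosed daily i.p. for 14 days at 25, 50 or 100 mg/kg/d in 0.5% methylcellulose/0.4% Tween80. Tumor volume = W²×L/2, measured daily.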
# [15] = biological target: Mast/stem cell growth factor receptor Kit (Homo sapiens, UniProt P10721); experiment: Binding affinity to wild-type human partial length autoinhibited KIT (Y545 to D952 residues) expressed in mammalian expression system assessed as residual binding level at 1 uM by Kinomescan method relative to control
# [16] = system: Mast/stem cell growth factor receptor Kit (Homo sapiens), P10721 [D816H]; experiment: Binding affinity to human partial length KIT D816H mutant (I571 to D952 residues) expressed in mammalian expression system assessed as residual binding level at 1 uM by Kinomescan method relative to control
# Chain of Mast/stem cell growth factor receptor Kit (Homo sapiens), P10721 [D816H] (P10721 whole entry D816H, the tested form may be a part): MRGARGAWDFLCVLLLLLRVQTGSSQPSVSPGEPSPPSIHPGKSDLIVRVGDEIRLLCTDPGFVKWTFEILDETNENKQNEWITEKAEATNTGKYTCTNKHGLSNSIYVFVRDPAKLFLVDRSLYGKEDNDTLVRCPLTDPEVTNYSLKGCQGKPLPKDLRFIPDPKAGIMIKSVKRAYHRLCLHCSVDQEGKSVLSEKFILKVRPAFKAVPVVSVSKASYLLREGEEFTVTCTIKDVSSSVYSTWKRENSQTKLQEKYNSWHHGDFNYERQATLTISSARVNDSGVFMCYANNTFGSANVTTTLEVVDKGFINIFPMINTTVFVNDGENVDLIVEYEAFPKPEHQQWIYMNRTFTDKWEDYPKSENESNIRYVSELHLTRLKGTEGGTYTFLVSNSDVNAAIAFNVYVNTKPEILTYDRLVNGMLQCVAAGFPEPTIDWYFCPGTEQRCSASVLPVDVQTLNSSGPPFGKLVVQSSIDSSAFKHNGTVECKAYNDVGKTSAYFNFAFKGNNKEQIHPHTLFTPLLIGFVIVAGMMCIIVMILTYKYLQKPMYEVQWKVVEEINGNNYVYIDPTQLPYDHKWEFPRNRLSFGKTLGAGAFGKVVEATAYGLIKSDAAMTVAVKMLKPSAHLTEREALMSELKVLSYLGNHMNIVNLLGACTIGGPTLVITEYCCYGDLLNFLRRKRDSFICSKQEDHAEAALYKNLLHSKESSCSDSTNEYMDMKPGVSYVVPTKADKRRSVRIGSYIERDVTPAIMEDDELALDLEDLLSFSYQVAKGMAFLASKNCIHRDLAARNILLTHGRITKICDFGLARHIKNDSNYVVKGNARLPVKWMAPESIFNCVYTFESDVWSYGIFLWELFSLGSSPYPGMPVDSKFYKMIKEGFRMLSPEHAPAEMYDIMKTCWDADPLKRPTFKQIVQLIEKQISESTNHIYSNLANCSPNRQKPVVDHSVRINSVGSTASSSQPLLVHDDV
# Outline: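 Kinome-wide single-concentration binding screen (KINOMEscan) at 1 μM against a panel of 468 purified kinases and mutants. Read-out is relative binding of each kinase compared with control. Selectivity across the panel was summarised as an S(10) score.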
# [17] = biological target: Serine/threonine-protein kinase Sgk3 (Homo sapiens) (UniProt Q96BR1); experiment: Binding affinity to wild-type human partial length SGK3 (M119 to L496 residues) expressed in mammalian expression system assessed as residual binding level at 1 uM by Kinomescan method relative to control; outline: as §1
# Chain of Serine/threonine-protein kinase Sgk3 (Homo sapiens) (Q96BR1 whole entry, the tested form may be a part): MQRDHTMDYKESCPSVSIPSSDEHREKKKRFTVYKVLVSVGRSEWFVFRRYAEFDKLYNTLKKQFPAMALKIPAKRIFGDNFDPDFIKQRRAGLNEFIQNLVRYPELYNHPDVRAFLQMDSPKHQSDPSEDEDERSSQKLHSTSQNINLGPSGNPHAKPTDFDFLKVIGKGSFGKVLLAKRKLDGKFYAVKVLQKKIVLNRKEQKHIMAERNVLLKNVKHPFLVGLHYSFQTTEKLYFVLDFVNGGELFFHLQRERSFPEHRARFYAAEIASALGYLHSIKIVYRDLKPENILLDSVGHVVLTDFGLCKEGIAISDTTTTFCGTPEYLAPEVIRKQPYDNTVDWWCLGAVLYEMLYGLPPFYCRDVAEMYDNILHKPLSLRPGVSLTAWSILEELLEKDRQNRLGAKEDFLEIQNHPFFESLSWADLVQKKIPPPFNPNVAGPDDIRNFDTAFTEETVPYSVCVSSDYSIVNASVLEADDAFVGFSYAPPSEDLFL
# [18] = biological target: Interferon-induced, double-stranded RNA-activated protein kinase (Homo sapiens) (UniProt P19525); experiment: Binding affinity to wild-type human partial length PRKR (F247 to C551 residues) expressed in bacterial expression system assessed as residual binding level at 1 uM by Kinomescan method relative to control
# [19] = biological target: Serine/threonine-protein kinase WNK4 (Homo sapiens) (UniProt Q96J92); experiment: Binding affinity to wild-type human partial length WNK4 (A31 to D461 residues) expressed in mammalian expression system assessed as residual binding level at 1 uM by Kinomescan method relative to control
# Chain of Serine/threonine-protein kinase WNK4 (Homo sapiens) (Q96J92 whole entry, the tested form may be a part): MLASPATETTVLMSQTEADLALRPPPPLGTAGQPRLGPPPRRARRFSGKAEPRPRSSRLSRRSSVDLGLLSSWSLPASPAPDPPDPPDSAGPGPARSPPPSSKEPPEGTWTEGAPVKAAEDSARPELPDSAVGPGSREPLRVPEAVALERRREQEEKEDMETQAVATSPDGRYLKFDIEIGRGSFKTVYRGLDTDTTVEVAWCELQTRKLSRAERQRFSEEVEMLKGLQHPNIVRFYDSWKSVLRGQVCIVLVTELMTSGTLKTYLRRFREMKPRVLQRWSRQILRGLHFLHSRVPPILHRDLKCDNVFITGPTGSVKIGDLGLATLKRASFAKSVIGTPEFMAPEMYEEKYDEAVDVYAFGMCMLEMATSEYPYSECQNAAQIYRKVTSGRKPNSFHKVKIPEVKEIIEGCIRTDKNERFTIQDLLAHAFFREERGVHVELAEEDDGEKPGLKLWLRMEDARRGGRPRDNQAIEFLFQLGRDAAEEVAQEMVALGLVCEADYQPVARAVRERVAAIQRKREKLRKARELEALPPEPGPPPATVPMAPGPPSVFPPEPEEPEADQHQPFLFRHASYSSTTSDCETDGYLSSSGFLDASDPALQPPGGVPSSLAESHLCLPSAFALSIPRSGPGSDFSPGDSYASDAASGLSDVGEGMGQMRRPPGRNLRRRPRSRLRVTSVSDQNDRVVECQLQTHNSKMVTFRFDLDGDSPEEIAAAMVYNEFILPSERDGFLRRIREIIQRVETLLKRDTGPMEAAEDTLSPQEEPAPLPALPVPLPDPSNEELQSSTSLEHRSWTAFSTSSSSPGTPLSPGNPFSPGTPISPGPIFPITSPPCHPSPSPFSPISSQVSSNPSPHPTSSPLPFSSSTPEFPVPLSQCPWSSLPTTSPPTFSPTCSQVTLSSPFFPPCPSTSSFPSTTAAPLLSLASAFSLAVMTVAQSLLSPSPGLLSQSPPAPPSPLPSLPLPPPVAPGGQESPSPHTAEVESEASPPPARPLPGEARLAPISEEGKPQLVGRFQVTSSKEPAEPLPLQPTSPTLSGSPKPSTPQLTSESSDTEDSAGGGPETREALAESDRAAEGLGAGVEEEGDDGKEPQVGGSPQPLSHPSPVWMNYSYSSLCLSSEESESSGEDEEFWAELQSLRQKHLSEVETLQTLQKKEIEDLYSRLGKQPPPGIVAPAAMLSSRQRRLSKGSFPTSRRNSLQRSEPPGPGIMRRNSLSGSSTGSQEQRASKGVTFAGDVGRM
# [20] = Apparent clearance in Sprague-Dawley rat at 1 mg/kg, iv; type: ADME, organism-based; conditions: in vivo, read-out: CL(app) (converted)
smiles,measurement,setting,value
Cc1ccc(NC(=O)c2ccc(CN(CCN(C)C)C(=O)c3cccnc3)cc2)cc1Nc1nccc(-c2cccnc2)n1,Activity,[1],98%
same,Activity,[2],100%
same,Activity,[3],100%
same,Activity,[4],100%
same,Activity,[5],100%
same,Activity,[6],93%
same,Activity,[7],95%
same,Activity,[8],96%
same,Activity,[9],82%
same,Activity,[10],92%
same,Activity,[11],100%
same,Activity,[12],78%
same,Activity,[13],99%
same,Activity,[14],80%
same,inhibition in vivo at 100 mg/kg/day,EOL1,100%
same,Activity,[15],100%
same,Activity,[16],100%
same,Activity,[17],92%
same,Activity,[18],100%
same,Activity,[19],100%
same,clearance,[20],32.7 mL/min/kg
